Measured values reported in ChEMBL document CHEMBL4038284, “Synthesis of novel quinoline-based 4,5-dihydro-1H-pyrazoles as potential anticancer, antifungal, antibacterial and antiprotozoal agents” (Eur J Med Chem, 2017).

Tests used:
Assay type in all cases: functional
NCI-H460 = experiment: Growth inhibition of human NCI-H460 cells incubated for 48 hrs by sulforhodamine B assay; conditions: NCI-H460, 48 h
In short: (§1)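 Five-dose NCI SRB assay at 100, 10, 1.0, 0.1 and 0.01 μM for 48 h at 37 °C, 5% CO2. Medium was RPMI-1640 with 5% FBS and 2 mM glutamine. Time-zero plates were TCA-fixed at compound addition, A515 read after SRB staining. GI50 was solved from [(Ti−Tz)/(C−Tz)]×100 = 50. Values beyond the tested range are given as > or <.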

HCC 2998 = experiment: Growth inhibition of human HCC2998 cells incubated for 48 hrs by sulforhodamine B assay; conditions: HCC 2998, 48 h
In short: (§2)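 NCI 60-line screen. Cells in RPMI-1640 with 5% FBS and 2 mM L-glutamine, preincubated 24 h, then time-zero plates TCA-fixed. Compounds from DMSO stocks given at five final concentrations (100, 10, 1.0, 0.1, 0.01 µM) for 48 h at 37 °C, 5% CO2. Cells fixed with 10% TCA, SRB-stained, read at 515 nm. GI50 is the concentration giving 50% lower net protein increase versus control.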

MDA-MB-231 = experiment: Growth inhibition of human MDA-MB-231 cells incubated for 48 hrs by sulforhodamine B assay; conditions: MDA-MB-231, 48 h; in short: as §1
NCI-H522 = experiment: Growth inhibition of human NCI-H522 cells incubated for 48 hrs by sulforhodamine B assay; conditions: NCI-H522, 48 h; in short: as §2
SK-MEL-5 = experiment: Growth inhibition of human SK-MEL-5 cells incubated for 48 hrs by sulforhodamine B assay; conditions: SK-MEL-5, 48 h; in short: as §2
A549 = experiment: Growth inhibition of human A549/ATCC cells incubated for 48 hrs by sulforhodamine B assay; conditions: A549, 48 h; in short: as §2
RPMI-8226 = experiment: Growth inhibition of human RPMI8226 cells incubated for 48 hrs by sulforhodamine B assay; conditions: RPMI-8226, 48 h; in short: as §2
NCI-H23 = experiment: Growth inhibition of human NCI-H23 cells incubated for 48 hrs by sulforhodamine B assay; conditions: NCI-H23, 48 h; in short: as §1
SK-OV-3 = experiment: Growth inhibition of human SKOV3 cells incubated for 48 hrs by sulforhodamine B assay; conditions: SK-OV-3, 48 h; in short: as §2
NCI-H226 = experiment: Growth inhibition of human NCI-H226 cells incubated for 48 hrs by sulforhodamine B assay; conditions: NCI-H226, 48 h; in short: as §2
MCF7 = experiment: Growth inhibition of human MCF7 cells incubated for 48 hrs by sulforhodamine B assay; conditions: MCF7, 48 h; in short: as §2
SK-MEL-28 = experiment: Growth inhibition of human SK-MEL-28 cells incubated for 48 hrs by sulforhodamine B assay; conditions: SK-MEL-28, 48 h
In short: (§3)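 NCI-60 panel cells grown in RPMI-1640 with 5% FBS and 2 mM L-glutamine, preincubated 24 h at 37 °C/5% CO2. Time-zero plates were TCA-fixed at compound addition. DMSO stocks were diluted in medium and tested at five final concentrations (100, 10, 1.0, 0.1, 0.01 µM) for 48 h. Cells were TCA-fixed, stained with SRB and read at 515 nm. GI50 = 50% lower net protein increase versus control.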

SF-295 = experiment: Growth inhibition of human SF295 cells incubated for 48 hrs by sulforhodamine B assay; conditions: SF-295, 48 h; in short: as §1
DU-145 = experiment: Growth inhibition of human DU145 cells incubated for 48 hrs by sulforhodamine B assay; conditions: DU-145, 48 h
In short: (§4)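 NCI five-dose SRB assay (100, 10, 1.0, 0.1, 0.01 µM) with 48 h exposure in RPMI-1640 with 5% FBS and 2 mM L-glutamine. Cells fixed with TCA and stained with SRB, read at 515 nm. GI50 is the concentration where [(Ti−Tz)/(C−Tz)]×100 = 50.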

CCRF-CEM = experiment: Growth inhibition of human CCRF-CEM cells incubated for 48 hrs by sulforhodamine B assay; in short: as §2
RXF 393 = experiment: Growth inhibition of human RXF393 cells incubated for 48 hrs by sulforhodamine B assay; conditions: RXF 393, 48 h; in short: as §1
OVCAR-8 = experiment: Growth inhibition of human OVCAR8 cells incubated for 48 hrs by sulforhodamine B assay; conditions: OVCAR-8, 48 h; in short: as §1
UACC-257 = experiment: Growth inhibition of human UACC257 cells incubated for 48 hrs by sulforhodamine B assay; conditions: UACC-257, 48 h; in short: as §3
SF-268 = experiment: Growth inhibition of human SF268 cells incubated for 48 hrs by sulforhodamine B assay; conditions: SF-268, 48 h; in short: as §1
786-0 = experiment: Growth inhibition of human 786-0 cells incubated for 48 hrs by sulforhodamine B assay; conditions: 786-0, 48 h; in short: as §4
HCT-116 = experiment: Growth inhibition of human HCT116 cells incubated for 48 hrs by sulforhodamine B assay; conditions: HCT-116, 48 h; in short: as §4
EKVX = experiment: Growth inhibition of human EKVX cells incubated for 48 hrs by sulforhodamine B assay; in short: as §4
M14 = experiment: Growth inhibition of human M14 cells incubated for 48 hrs by sulforhodamine B assay; conditions: M14, 48 h; in short: as §1
SR = experiment: Growth inhibition of human SR cells incubated for 48 hrs by sulforhodamine B assay; in short: as §2
K562 = experiment: Growth inhibition of human K562 cells incubated for 48 hrs by sulforhodamine B assay; conditions: K562, 48 h; in short: as §2
HT-29 = experiment: Growth inhibition of human HT-29 cells incubated for 48 hrs by sulforhodamine B assay; conditions: HT-29, 48 h; in short: as §1
COLO 205 = experiment: Growth inhibition of human COLO205 cells incubated for 48 hrs by sulforhodamine B assay; conditions: COLO 205, 48 h; in short: as §4
MDA-MB-468 = experiment: Growth inhibition of human MDA-MB-468 cells incubated for 48 hrs by sulforhodamine B assay; conditions: MDA-MB-468, 48 h; in short: as §1
NCI/ADR-RES = experiment: Growth inhibition of human NCI/ADR-RES cells incubated for 48 hrs by sulforhodamine B assay; in short: as §2
TK-10 = experiment: Growth inhibition of human TK10 cells incubated for 48 hrs by sulforhodamine B assay; conditions: TK-10, 48 h; in short: as §2
[1] = read-out: LC50 (the source's name)

COc1cc(C(=O)/C=C/c2cccc(Nc3ccnc4cc(Cl)ccc34)c2)cc(OC)c1OC
GI50 (NCI-H460): 1.91 µM
CC50 (NCI-H460; [1]): > 100 µM
GI50 (HCC 2998): 1.72 µM
CC50 (HCC 2998; [1]): 5.99 µM
GI50 (MDA-MB-231): 1.81 µM
GI50 (NCI-H522): 0.59 µM
CC50 (NCI-H522; [1]): 6.23 µM
GI50 (SK-MEL-5): 1.38 µM
CC50 (SK-MEL-5; [1]): 5.18 µM
GI50 (A549): 1.48 µM
LC50 (concentration giving 50% net cell kill) (A549): 11.5 µM
GI50 (RPMI-8226): 0.31 µM
CC50 (RPMI-8226; [1]): > 100 µM
GI50 (NCI-H23): 1.67 µM
CC50 (NCI-H23; [1]): 8.1 µM
GI50 (SK-OV-3): 1.94 µM
CC50 (SK-OV-3; [1]): 2.61 µM
GI50 (NCI-H226): 1.27 µM
CC50 (NCI-H226; [1]): 6.85 µM
GI50 (MCF7): 0.61 µM
CC50 (MCF7; [1]): 5.24 µM
GI50 (SK-MEL-28): 1.51 µM
CC50 (SK-MEL-28; [1]): 5.98 µM
GI50 (SF-295): 1.42 µM
CC50 (SF-295; [1]): 6.47 µM
GI50 (DU-145): 1.46 µM
GI50 (CCRF-CEM): 0.36 µM
CC50 (CCRF-CEM; [1]): > 100 µM
GI50 (RXF 393): 1.08 µM
CC50 (RXF 393; [1]): 5.67 µM
GI50 (OVCAR-8): 0.52 µM
LC50 (concentration causing 50% net cell kill) (OVCAR-8): 7.07 µM
GI50 (UACC-257): 1.43 µM
CC50 (UACC-257; [1]): 6.53 µM
GI50 (SF-268): 1.24 µM
GI50 (786-0): 0.56 µM
LC50 (786-0): 4.89 µM
GI50 (HCT-116): 0.35 µM
LC50 (concentration killing 50% of cells) (HCT-116): 3.98 µM
GI50 (EKVX): 1.62 µM
GI50 (M14): 1.41 µM
GI50 (SR): 0.32 µM
CC50 (SR; [1]): > 100 µM
GI50 (K562): 0.4 µM
CC50 (K562; [1]): > 100 µM
GI50 (HT-29): 0.32 µM
LC50 (HT-29): 5.51 µM
GI50 (COLO 205): 1.34 µM
CC50 (COLO 205; [1]): > 100 µM
GI50 (MDA-MB-468): 1.13 µM
GI50 (NCI/ADR-RES): 0.41 µM
CC50 (NCI/ADR-RES; [1]): > 100 µM
GI50 (TK-10): 1.45 µM
CC50 (TK-10; [1]): 6.11 µM
